One data set relates to Staphylococcus aureus. Nature of the data set: Antimicrobial activity against Staphylococcus aureus ATCC 11632 after 24 hrs by broth microdilution assay. In kind it is functional. To be noted: ATCC 11632, 24 h. In outline:
(§1)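 Broth dilution MIC. Stock is 10 mg compound in 1 mL DMSO, serially diluted in Mueller–Hinton broth for bacteria or Sabouraud liquid medium for yeasts and mould. Tubes are inoculated at 10⁵ cfu/mL and incubated at 37 °C for 24 h. Controls are medium alone and medium with DMSO at matching dilutions. MIC is the lowest concentration giving complete growth inhibition.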
(In broth dilution the organism is exposed to a series of concentrations in liquid medium.)

In the next data set the test system is Enterococcus faecalis. Nature of the data set: Antimicrobial activity against Streptococcus faecalis ATCC 14506 after 24 hrs by broth microdilution assay. In kind it is functional. The note with it: ATCC 14506, 24 h. The method in brief: as §1
Another data set relates to Bacillus subtilis. Kind of data set: Antimicrobial activity against Bacillus subtilis ATCC 60511 after 24 hrs by broth microdilution assay. The note with it: ATCC 60511, 24 h. In kind it is functional. In outline:
as §1

The next data set concerns Klebsiella pneumoniae. Nature of the data set: Antimicrobial activity against Klebsiella pneumoniae ATCC 10031 after 24 hrs by broth microdilution assay. Type of data set: functional. The note with it: ATCC 10031, 24 h. In outline: as §1
Another data set relates to Escherichia coli. Nature of the data set: Antimicrobial activity against Escherichia coli ATCC 10536 after 24 hrs by broth microdilution assay. Type of data set: functional. The note with it: ATCC 10536, 24 h. The method in brief: as §1
Another data set relates to Pseudomonas aeruginosa. Nature of the data set: Antimicrobial activity against Pseudomonas aeruginosa ATCC 10145 after 24 hrs by broth microdilution assay. In kind it is functional. To be noted: ATCC 10145, 24 h. In outline: as §1
The subject of another data set is Saccharomyces cerevisiae. Nature of the data set: Antimicrobial activity against Saccharomyces cerevisiae ATCC 9763 after 24 hrs by broth microdilution assay. In kind it is functional. To be noted: ATCC 9763, 24 h. In outline:
as §1

The test system of the next data set is Candida tropicalis. Kind of data set: Antimicrobial activity against Candida tropicalis ATCC 1369 after 24 hrs by broth microdilution assay. Type of data set: functional. The note with it: ATCC 1369, 24 h. In outline:
as §1

The test system of the next data set is Aspergillus niger. Nature of the data set: Antimicrobial activity against Aspergillus niger ATCC 6275 after 24 hrs by broth microdilution assay. The note with it: ATCC 6275, 24 h. In kind it is functional. In outline:
as §1

In data set [1] the test system is Mycobacterium tuberculosis. Nature of the data set: Antimycobacterial activity against Mycobacterium tuberculosis H37Rv after 21 days by broth dilution assay. In kind it is functional. To be noted: 504 h. The method in brief: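 Middlebrook 7H9 broth with 10% albumin-dextrose-catalase and 0.2% glycerol; frozen culture thawed, diluted to 10⁵ cfu/mL and used as inoculum. Compounds taken up in DMSO and diluted twice in broth, 1.3% DMSO final. Incubated at 37 °C. Growth judged by eye against drug-free and inoculum-free controls and isoniazid. MIC is the lowest concentration inhibiting ≥99% of the starting population.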

Another data set concerns A549. Nature of the data set: Cytotoxicity against human A549 cells at 250 uM. In kind it is cell-based. The note with it: a549, 250 µM. In outline:
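A549 lung adenocarcinoma cells are grown with fetal bovine serum. Compounds are taken from 10 mM DMSO stocks stored at −20 °C and diluted in culture medium, with treatments at 50–250 µM. Viability is read by MTT assay against untreated cells and a DMSO vehicle control.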

Values after ≈ are worked out from the molar mass of the structure shown.

Broadly, the MIC is the least concentration at which growth counts as inhibited. Lower therefore signals a more susceptible organism. On to `CC(=O)N1N=C(c2nc(C(C)C)cs2)OC1(C)c1ccc([N+](=O)[O-])cc1` (configuration not stated), for which the MIC in the data set with Staphylococcus aureus came to 31.2 µg/mL (≈ 83.5 µM); in the data set with Enterococcus faecalis, 62.5 µg/mL (≈ 167 µM); against Bacillus subtilis, 62.5 µg/mL (≈ 167 µM); against Klebsiella pneumoniae it was 62.5 µg/mL (≈ 167 µM); in the data set with Escherichia coli, 16 µg/mL (≈ 42.7 µM); in the data set with Pseudomonas aeruginosa, 31.2 µg/mL (≈ 83.5 µM). In addition, the MIC turned out to be 31.2 µg/mL (≈ 83.5 µM) against Saccharomyces cerevisiae, 62.5 µg/mL (≈ 167 µM) in the data set on Candida tropicalis, 31.2 µg/mL (≈ 83.5 µM) with Aspergillus niger and 125 µg/mL (≈ 334 µM) in data set [1].

For `CC(C)c1csc(-c2nnc(-c3ccccc3)o2)n1`, the MIC with Staphylococcus aureus was 31.2 µg/mL (≈ 115 µM); in the data set on Enterococcus faecalis, 16 µg/mL (≈ 59 µM); with Bacillus subtilis, 62.5 µg/mL (≈ 230 µM); against Klebsiella pneumoniae it was 250 µg/mL (≈ 921 µM); with Escherichia coli, 125 µg/mL (≈ 461 µM); against Pseudomonas aeruginosa it was 62.5 µg/mL (≈ 230 µM). In addition, the MIC came to 62.5 µg/mL (≈ 230 µM) against Saccharomyces cerevisiae, 125 µg/mL (≈ 461 µM) against Candida tropicalis, 125 µg/mL (≈ 461 µM) with Aspergillus niger and 31.2 µg/mL (≈ 115 µM) in data set [1].

In the case of `CC(C)c1csc(-c2nnc(-c3ccc(Cl)cc3)o2)n1`, the MIC is 8 µg/mL (≈ 26.2 µM) with Staphylococcus aureus; 8 µg/mL (≈ 26.2 µM) with Enterococcus faecalis; 4 µg/mL (≈ 13.1 µM) against Bacillus subtilis; 125 µg/mL (≈ 409 µM) with Klebsiella pneumoniae; 125 µg/mL (≈ 409 µM) against Escherichia coli; 125 µg/mL (≈ 409 µM) with Pseudomonas aeruginosa. Moreover, the minimal inhibitory concentration (MIC) against Saccharomyces cerevisiae came out at 62.5 µg/mL (≈ 204 µM); with Candida tropicalis, 125 µg/mL (≈ 409 µM); against Aspergillus niger it was 62.5 µg/mL (≈ 204 µM); in data set [1], 4 µg/mL (≈ 13.1 µM).

`CC(=O)N1N=C(c2nc(C(C)C)cs2)OC1(C)c1ccc(Br)cc1` (configuration not stated): the MIC came out at 16 µg/mL (≈ 39.2 µM) with Staphylococcus aureus; 16 µg/mL (≈ 39.2 µM) with Enterococcus faecalis; 31.2 µg/mL (≈ 76.5 µM) in the data set with Bacillus subtilis; 16 µg/mL (≈ 39.2 µM) with Klebsiella pneumoniae; 62.5 µg/mL (≈ 153 µM) in the data set with Escherichia coli; 16 µg/mL (≈ 39.2 µM) against Pseudomonas aeruginosa. Further, the MIC worked out at 31.2 µg/mL (≈ 76.5 µM) in the data set with Saccharomyces cerevisiae, 31.2 µg/mL (≈ 76.5 µM) with Candida tropicalis, 31.2 µg/mL (≈ 76.5 µM) in the data set on Aspergillus niger and 125 µg/mL (≈ 306 µM) in [1].

Regarding `CC(=O)N1N=C(c2nc(C(C)C)cs2)OC1(C)c1ccc(C)cc1` (configuration not stated), the MIC with Staphylococcus aureus was determined as 125 µg/mL (≈ 364 µM); against Enterococcus faecalis, 125 µg/mL (≈ 364 µM); with Bacillus subtilis it was 16 µg/mL (≈ 46.6 µM); in the data set with Klebsiella pneumoniae, 31.2 µg/mL (≈ 91 µM); in the data set on Escherichia coli, 16 µg/mL (≈ 46.6 µM); with Pseudomonas aeruginosa, 125 µg/mL (≈ 364 µM). Moreover, the MIC in the data set with Saccharomyces cerevisiae stood at 16 µg/mL (≈ 46.6 µM); in the data set with Candida tropicalis it was 31.2 µg/mL (≈ 91 µM); in the data set on Aspergillus niger it was 31.2 µg/mL (≈ 91 µM); in data set [1] it was 31.2 µg/mL (≈ 91 µM).

With `CC(C)c1csc(-c2nnc(-c3ccc(O)cc3)o2)n1`, the MIC in the data set with Staphylococcus aureus amounted to 62.5 µg/mL (≈ 218 µM); in the data set with Enterococcus faecalis, 62.5 µg/mL (≈ 218 µM); in the data set with Bacillus subtilis, 31.2 µg/mL (≈ 109 µM); with Klebsiella pneumoniae it was 62.5 µg/mL (≈ 218 µM); against Escherichia coli, 62.5 µg/mL (≈ 218 µM); in the data set on Pseudomonas aeruginosa, 62.5 µg/mL (≈ 218 µM). In addition, the MIC stood at 62.5 µg/mL (≈ 218 µM) with Saccharomyces cerevisiae, 125 µg/mL (≈ 435 µM) in the data set on Candida tropicalis, 125 µg/mL (≈ 435 µM) against Aspergillus niger and 125 µg/mL (≈ 435 µM) in data set [1].

As to `Cc1ccc(/C=N/n2c(S)nnc2-c2nc(C(C)C)cs2)cc1`, the MIC in the data set with Staphylococcus aureus was 31.2 µg/mL (≈ 91 µM); in the data set on Enterococcus faecalis it was 125 µg/mL (≈ 364 µM); against Bacillus subtilis it was 31.2 µg/mL (≈ 91 µM); in the data set on Klebsiella pneumoniae, 125 µg/mL (≈ 364 µM); in the data set on Escherichia coli, 125 µg/mL (≈ 364 µM); against Pseudomonas aeruginosa it was 31.2 µg/mL (≈ 91 µM). Also, the MIC was 31.2 µg/mL (≈ 91 µM) against Saccharomyces cerevisiae, 31.2 µg/mL (≈ 91 µM) against Candida tropicalis, 16 µg/mL (≈ 46.6 µM) in the data set on Aspergillus niger and 32.5 µg/mL (≈ 94.6 µM) in data set [1]. In the data set on A549, this compound returned an Activity of 50%.

For `CC(C)c1csc(-c2nnc(S)n2/N=C/c2ccccc2Cl)n1`, the MIC is 31.2 µg/mL (≈ 85.9 µM) with Staphylococcus aureus; 8 µg/mL (≈ 22 µM) against Enterococcus faecalis; 4 µg/mL (≈ 11 µM) in the data set on Bacillus subtilis; 8 µg/mL (≈ 22 µM) against Klebsiella pneumoniae; 62.5 µg/mL (≈ 172 µM) against Escherichia coli; 16 µg/mL (≈ 44 µM) against Pseudomonas aeruginosa. In addition, the MIC against Saccharomyces cerevisiae turned out to be 31.2 µg/mL (≈ 85.9 µM); with Candida tropicalis, 31.2 µg/mL (≈ 85.9 µM); in the data set on Aspergillus niger, 16 µg/mL (≈ 44 µM); in data set [1], 4 µg/mL (≈ 11 µM). The compound also displayed an Activity in the data set on A549 of 50%.

Values taken from ChEMBL document CHEMBL1157864, “Synthesis of some novel 2-substituted-5-[isopropylthiazole] clubbed 1,2,4-triazole and 1,3,4-oxadiazoles as potential antimicrobial and antitubercular agents” (Eur J Med Chem, 2010).
